Measured values taken from ChEMBL document CHEMBL2375304, “Synthesis and anticancer activity of novel 2-pyridyl hexahyrocyclooctathieno[2,3-d]pyrimidine derivatives” (2013).

How the values were obtained:
Type in all cases: functional
UACC-257 = assay: Growth inhibition of human UACC257 cells after 48 hrs by Sulforhodamine B assay; conditions: UACC-257, 48 h
Summary of the method: (§1)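 Five-concentration stage in the […]-cell-line panel, using 10-fold or ½-log serial dilutions made from a DMSO stock (400-fold). Cells were preincubated 24 h at 37 °C, then drug-exposed 48 h. A time-zero plate was fixed with TCA at dosing, adherent cells were fixed with cold TCA (10% final), and protein was stained with SRB, absorbance 515 nm. GI50 was where [(Ti−Tz)/(C−Tz)]×100 = 50, from the percent growth vs log concentration plot, expressed as log10 GI50.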

HCT-15 = assay: Growth inhibition of human HCT15 cells after 48 hrs by Sulforhodamine B assay; conditions: HCT-15, 48 h
Summary of the method: (§2)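 Five-concentration SRB assay using 10-fold or ½-log serial dilutions from a DMSO stock. Exposure is 48 h at 37 °C in 5% CO2 after 24 h preincubation. TCA fixation is followed by SRB staining and a reading at 515 nm. Percentage growth is computed from time-zero, control and treated absorbances. GI50 is the concentration where [(Ti−Tz)/(C−Tz)]×100 = 50, read from the plot against log concentration.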

MDA-MB-435 = assay: Growth inhibition of human MDA-MB-435 cells after 48 hrs by Sulforhodamine B assay; conditions: MDA-MB-435, 48 h; summary of the method: as §2
786-0 = assay: Growth inhibition of human 786-0 cells after 48 hrs by Sulforhodamine B assay; conditions: 786-0, 48 h; summary of the method: as §2
BT-549 = assay: Growth inhibition of human BT549 cells after 48 hrs by Sulforhodamine B assay; conditions: BT-549, 48 h; summary of the method: as §2
UACC-62 = assay: Growth inhibition of human UACC62 cells after 48 hrs by Sulforhodamine B assay; conditions: UACC-62, 48 h; summary of the method: as §1
ACHN = assay: Growth inhibition of human ACHN cells after 48 hrs by Sulforhodamine B assay; summary of the method: as §2
LOX IMVI = assay: Growth inhibition of human LOXIMVI cells after 48 hrs by Sulforhodamine B assay; summary of the method: as §2
K562 = assay: Growth inhibition of human K562 cells after 48 hrs by Sulforhodamine B assay; conditions: K562, 48 h; summary of the method: as §2
[1] = Growth inhibition of human HCC2998 cells after 48 hrs by Sulforhodamine B assay; conditions: HCC 2998, 48 h; summary of the method: as §2
SF-268 = assay: Growth inhibition of human SF268 cells after 48 hrs by Sulforhodamine B assay; conditions: SF-268, 48 h
Summary of the method: (§3)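 Cells were preincubated 24 h at 37 °C, 5% CO2, and a time-zero plate was TCA-fixed. Five concentrations were made by serial dilution from a DMSO stock (400-fold the top concentration) and incubated 48 h. Adherent cells were fixed with 10% final TCA and suspension cells with 16%. Plates were stained with 0.4% SRB and read at 515 nm. GI50 is the concentration giving 50% reduction in net protein increase versus control.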

NCI-H23 = assay: Growth inhibition of human NCI-H23 cells after 48 hrs by Sulforhodamine B assay; conditions: NCI-H23, 48 h; summary of the method: as §3
HOP-92 = assay: Growth inhibition of human HOP92 cells after 48 hrs by Sulforhodamine B assay; conditions: HOP-92, 48 h; summary of the method: as §2

Q: With `CN1CCN(c2nc(-c3ccncc3)nc3sc4c(c23)CCCCCC4)CC1` as the compound, how does the GI50 (UACC-257) read?
A: 10.7 µM

Q: What about the GI50 (HCT-15) of the same compound?
A: 11.2 µM

Q: And the GI50 (MDA-MB-435)?
A: 11.7 µM

Q: What about the GI50 (786-0) of the same compound?
A: 4.79 µM

Q: What about the GI50 (BT-549) of the same compound?
A: 6.31 µM

Q: What about the GI50 (UACC-62) of the same compound?
A: 11 µM

Q: What about the GI50 (ACHN) of the same compound?
A: 7.94 µM

Q: What about the GI50 (LOX IMVI) of the same compound?
A: 8.32 µM

Q: And the GI50 (K562)?
A: 3.55 µM

Q: What about the GI50 [1] of the same compound?
A: 3.89 µM

Q: What about the GI50 (SF-268) of the same compound?
A: 5.37 µM

Q: What about the GI50 (NCI-H23) of the same compound?
A: 11.5 µM

Q: What about the GI50 (HOP-92) of the same compound?
A: 0.661 µM

Q: Which results are given for `O=c1[nH]c(-c2ccncc2)nc2sc3c(c12)CCCCCC3`?
A: GI50 (UACC-257): > 100 µM; GI50 (HCT-15): > 100 µM; GI50 (MDA-MB-435): > 100 µM; GI50 (786-0): > 100 µM; GI50 (BT-549): > 100 µM; GI50 (UACC-62): > 100 µM; GI50 (ACHN): > 100 µM; GI50 (LOX IMVI): > 100 µM; GI50 (K562): > 100 µM; GI50 [1]: > 100 µM; GI50 (SF-268): > 100 µM; GI50 (NCI-H23): > 100 µM; GI50 (HOP-92): > 100 µM
